ChEMBL document CHEMBL1134480, “Antiplasmodial activity and cytotoxicity of bis-, tris-, and tetraquinolines with linear or cyclic amino linkers” (J Med Chem, 2001)

Columns and labels:
[1] = test system: Plasmodium falciparum; assay: (§1) In vitro growth inhibition of Plasmodium falciparum D6; type: functional, organism-based
[2] = test system: Plasmodium falciparum; assay: In vitro growth inhibition of Plasmodium falciparum W2; type: functional, organism-based
[3] = test system: MRC5; assay: Cytotoxicity against MRC-5 cells at concentration 32 uM; type: functional; settings: Homo sapiens
Outline: (§2)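 MRC-5 human embryonic lung diploid cells were seeded at 5000 per well. After 24 h the cells were washed and exposed to 2-fold drug dilutions in RPMI + 5% FCS, with final DMSO below 0.5%. Incubation was 7 days at 37 °C in 5% CO2. Viability was read by MTT absorbance at 540 nm.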

[4] = test system: MRC5; assay: Cytotoxicity against MRC-5 cells at concentration 1 uM; type: functional; settings: Homo sapiens; outline: as §2
[5] = organism: Mus musculus; assay: In vitro cytotoxic activity against mouse peritoneal macrophages at a concentration 8 uM; Non-toxic; type: functional
[6] = organism: Mus musculus; assay: In vitro cytotoxic activity against mouse peritoneal macrophages at a concentration 2 uM; Non-toxic; type: functional
[7] = test system: Plasmodium falciparum; assay: In vitro growth inhibition of Plasmodium falciparum F32; type: functional, organism-based
[8] = test system: MRC5; assay: Cytotoxicity against MRC-5 cells at concentration 0.5 uM; type: functional; settings: Homo sapiens; outline: as §2
[9] = test system: Plasmodium falciparum; assay: In vitro growth inhibition of Plasmodium falciparum FcB1R; type: functional, organism-based
Outline: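 Asynchronous P. falciparum cultures were grown in human erythrocytes at 0.5% parasitemia and 1% hematocrit. They were exposed to serial drug dilutions, with DMSO ≤0.1%, for 24 h at 37 °C before adding 0.5 µCi [3H]hypoxanthine per well. Inhibition was measured as incorporated radioactivity versus drug-free controls on the same plate. IC50 came from concentration–response curves, reported as mean ± SD of three independent experiments; FcB1R used several experiments.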

[10] = test system: MRC5; assay: Cytotoxicity against MRC-5 cells at concentration 8 uM; type: functional; settings: Homo sapiens; outline: as §2
[11] = In vitro cytotoxicity against mouse peritoneal macrophages at concentration 32 uM; Toxic; type: toxicity
[12] = In vitro cytotoxic activity against mouse peritoneal macrophages at a concentration 2 uM; Toxic; type: toxicity
[13] = In vitro cytotoxic activity against mouse peritoneal macrophages at a concentration 32 uM; Toxic; type: toxicity
[14] = In vitro cytotoxic activity against mouse peritoneal macrophages at a concentration 8 uM; Toxic; type: toxicity
[15] = test system: Plasmodium falciparum; assay: as §1; type: functional, organism-based; remark: listed apart in the source
Outline: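 Asynchronous P. falciparum cultures in human erythrocytes (0.5% parasitemia, 1% final hematocrit) exposed to serially diluted drug for 24 h at 37 °C, then pulsed with 0.5 µCi [³H]hypoxanthine per well. Inhibition from incorporated radioactivity versus drug-free control on the same plate; IC50 from concentration-response curve; mean ± SD of three independent experiments. DMSO ≤0.1% final.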

O=C(CCCCCCCCCCC(=O)N1CCN(c2ccnc3cc(Cl)ccc23)CCN(c2ccnc3cc(Cl)ccc23)CC1)N1CCN(c2ccnc3cc(Cl)ccc23)CCN(c2ccnc3cc(Cl)ccc23)CC1
IC50 [1]: 0.123 µM | IC50 [2]: 0.18 µM | cytotoxicity at 32 µM [3]: 0% | cytotoxicity at 1 µM [4]: 0% | Cytotoxicity [5]: Not toxic | Cytotoxicity [6]: Not toxic | IC50 [7]: 0.133 µM | cytotoxicity at 0.5 µM [8]: 0% | IC50 [9]: 0.0791 µM | cytotoxicity at 8 µM [10]: 0%

N=C(N)NCCC(=O)N1CCN(c2ccnc3cc(Cl)ccc23)CCN(c2ccnc3cc(Cl)ccc23)CC1
cytotoxicity at 32 µM [3]: 0% | cytotoxicity at 1 µM [4]: 0% | Cytotoxicity [5]: Not toxic | Cytotoxicity [6]: Not toxic | cytotoxicity at 0.5 µM [8]: 0% | IC50 [9]: > 1 µM | cytotoxicity at 8 µM [10]: 0%

O=C(CCCOCc1ccccc1)N1CCN(c2ccnc3cc(Cl)ccc23)CCN(c2ccnc3cc(Cl)ccc23)CC1
Cytotoxicity [11]: Toxic | cytotoxicity at 32 µM [3]: 14% | cytotoxicity at 1 µM [4]: 0% | Cytotoxicity [5]: Not toxic | Cytotoxicity [6]: Not toxic | cytotoxicity at 0.5 µM [8]: 0% | IC50 [9]: 1 µM | cytotoxicity at 8 µM [10]: 0%

O=C(CCCO)N1CCN(c2ccnc3cc(Cl)ccc23)CCN(c2ccnc3cc(Cl)ccc23)CC1
cytotoxicity at 32 µM [3]: 0% | cytotoxicity at 1 µM [4]: 0% | Cytotoxicity [5]: Not toxic | Cytotoxicity [6]: Not toxic | cytotoxicity at 0.5 µM [8]: 0% | IC50 [9]: 0.93 µM | cytotoxicity at 8 µM [10]: 0%

O=C(CCCCCCCCCCCN1CCCCC1)N1CCN(c2ccnc3cc(Cl)ccc23)CCN(c2ccnc3cc(Cl)ccc23)CC1
Cytotoxicity [12]: Toxic | Cytotoxicity [13]: Toxic | cytotoxicity at 32 µM [3]: 89% | cytotoxicity at 1 µM [4]: 11% | Cytotoxicity [14]: Toxic | cytotoxicity at 0.5 µM [8]: 0% | IC50 [9]: 0.109 µM | cytotoxicity at 8 µM [10]: 92%

CC(NC(=O)OC(C)(C)C)C(=O)N1CCN(c2ccnc3cc(Cl)ccc23)CCN(c2ccnc3cc(Cl)ccc23)CC1 (configuration not stated)
cytotoxicity at 32 µM [3]: 0% | cytotoxicity at 1 µM [4]: 0% | Cytotoxicity [5]: Not toxic | Cytotoxicity [6]: Not toxic | cytotoxicity at 0.5 µM [8]: 0% | IC50 [9]: 0.463 µM | cytotoxicity at 8 µM [10]: 0%

CC(N)C(=O)N1CCN(c2ccnc3cc(Cl)ccc23)CCN(c2ccnc3cc(Cl)ccc23)CC1 (configuration not stated)
Cytotoxicity [13]: Toxic | cytotoxicity at 32 µM [3]: 88% | cytotoxicity at 1 µM [4]: 0% | Cytotoxicity [14]: Toxic | Cytotoxicity [6]: Not toxic | cytotoxicity at 0.5 µM [8]: 0% | IC50 [9]: 0.228 µM | cytotoxicity at 8 µM [10]: 0%

NCCC(=O)N1CCN(c2ccnc3cc(Cl)ccc23)CCN(c2ccnc3cc(Cl)ccc23)CC1
cytotoxicity at 32 µM [3]: 0% | cytotoxicity at 1 µM [4]: 0% | Cytotoxicity [5]: Not toxic | Cytotoxicity [6]: Not toxic | cytotoxicity at 0.5 µM [8]: 0% | IC50 [9]: > 1 µM | cytotoxicity at 8 µM [10]: 0%

O=C(CCC(=O)N1CCN(c2ccnc3cc(Cl)ccc23)CCN(c2ccnc3cc(Cl)ccc23)CC1)N1CCN(c2ccnc3cc(Cl)ccc23)CCN(c2ccnc3cc(Cl)ccc23)CC1
IC50 [1]: 0.0219 µM | IC50 [2]: 0.0295 µM | cytotoxicity at 32 µM [3]: 0% | cytotoxicity at 1 µM [4]: 0% | Cytotoxicity [5]: Not toxic | Cytotoxicity [6]: Not toxic | IC50 [7]: 0.0237 µM | cytotoxicity at 0.5 µM [8]: 0% | IC50 [9]: 0.0381 µM | cytotoxicity at 8 µM [10]: 0%

CC(C)(C)OC(=O)NCCC(=O)N1CCN(c2ccnc3cc(Cl)ccc23)CCN(c2ccnc3cc(Cl)ccc23)CC1
Cytotoxicity [11]: Toxic | cytotoxicity at 32 µM [3]: 100% | cytotoxicity at 1 µM [4]: 0% | Cytotoxicity [5]: Not toxic | Cytotoxicity [6]: Not toxic | cytotoxicity at 0.5 µM [8]: 0% | IC50 [9]: > 1 µM | cytotoxicity at 8 µM [10]: 0%

NC(=O)CCC(=O)N1CCN(c2ccnc3cc(Cl)ccc23)CCN(c2ccnc3cc(Cl)ccc23)CC1
cytotoxicity at 32 µM [3]: 0% | cytotoxicity at 1 µM [4]: 0% | Cytotoxicity [5]: Not toxic | Cytotoxicity [6]: Not toxic | cytotoxicity at 0.5 µM [8]: 0% | IC50 [9]: 0.98 µM | cytotoxicity at 8 µM [10]: 0%

O=C(O)CCC(=O)N1CCN(c2ccnc3cc(Cl)ccc23)CCN(c2ccnc3cc(Cl)ccc23)CC1
cytotoxicity at 32 µM [3]: 0% | cytotoxicity at 1 µM [4]: 1% | Cytotoxicity [5]: Not toxic | Cytotoxicity [6]: Not toxic | cytotoxicity at 0.5 µM [8]: 0% | IC50 [9]: > 1 µM | cytotoxicity at 8 µM [10]: 0%

Clc1ccc2c(N3CCNCCNCC3)ccnc2c1
cytotoxicity at 32 µM [3]: 0% | cytotoxicity at 1 µM [4]: 0% | Cytotoxicity [5]: Not toxic | Cytotoxicity [6]: Not toxic | cytotoxicity at 0.5 µM [8]: 0% | IC50 [9]: > 1 µM | cytotoxicity at 8 µM [10]: 0%

O=C(CCCCCCCC(=O)N1CCN(c2ccnc3cc(Cl)ccc23)CCN(c2ccnc3cc(Cl)ccc23)CC1)N1CCN(c2ccnc3cc(Cl)ccc23)CCN(c2ccnc3cc(Cl)ccc23)CC1
IC50 [1]: 0.0417 µM | IC50 [2]: 0.0672 µM | Cytotoxicity [13]: Toxic | cytotoxicity at 32 µM [3]: 0% | cytotoxicity at 1 µM [4]: 0% | Cytotoxicity [5]: Not toxic | Cytotoxicity [6]: Not toxic | IC50 [7]: 0.0463 µM | cytotoxicity at 0.5 µM [8]: 0% | IC50 [9]: 0.0226 µM | cytotoxicity at 8 µM [10]: 0%

O=C(CCCC(=O)N1CCN(c2ccnc3cc(Cl)ccc23)CCN(c2ccnc3cc(Cl)ccc23)CC1)N1CCN(c2ccnc3cc(Cl)ccc23)CCN(c2ccnc3cc(Cl)ccc23)CC1
IC50 [2]: 0.0292 µM | cytotoxicity at 32 µM [3]: 0% | cytotoxicity at 1 µM [4]: 0% | IC50 [15]: 0.0185 µM | Cytotoxicity [5]: Not toxic | Cytotoxicity [6]: Not toxic | IC50 [7]: 0.0179 µM | cytotoxicity at 0.5 µM [8]: 0% | IC50 [9]: 0.0183 µM | cytotoxicity at 8 µM [10]: 0%

O=C(CCCC(=O)N1CCN(c2ccnc3cc(Cl)ccc23)CCN(c2ccnc3cc(Cl)ccc23)CC1)N1CCNCCN(c2ccnc3cc(Cl)ccc23)CC1
cytotoxicity at 32 µM [3]: 0% | cytotoxicity at 1 µM [4]: 0% | Cytotoxicity [5]: Not toxic | Cytotoxicity [6]: Not toxic | cytotoxicity at 0.5 µM [8]: 0% | IC50 [9]: 0.275 µM | cytotoxicity at 8 µM [10]: 0%

O=C(O)CCCC(=O)N1CCN(c2ccnc3cc(Cl)ccc23)CCN(c2ccnc3cc(Cl)ccc23)CC1
cytotoxicity at 32 µM [3]: 0% | cytotoxicity at 1 µM [4]: 0% | Cytotoxicity [5]: Not toxic | Cytotoxicity [6]: Not toxic | cytotoxicity at 0.5 µM [8]: 0% | IC50 [9]: 0.94 µM | cytotoxicity at 8 µM [10]: 0%

Clc1ccc2c(NCCN(CCNc3ccnc4cc(Cl)ccc34)Cc3ccnc4ccccc34)ccnc2c1
cytotoxicity at 32 µM [3]: 0% | cytotoxicity at 1 µM [4]: 0% | Cytotoxicity [5]: Not toxic | Cytotoxicity [6]: Not toxic | cytotoxicity at 0.5 µM [8]: 0% | IC50 [9]: > 1 µM | cytotoxicity at 8 µM [10]: 0%

NCCN(CCNc1ccnc2cc(Cl)ccc12)CCNc1ccnc2cc(Cl)ccc12
cytotoxicity at 32 µM [3]: 51% | cytotoxicity at 1 µM [4]: 0% | Cytotoxicity [5]: Not toxic | Cytotoxicity [6]: Not toxic | cytotoxicity at 0.5 µM [8]: 0% | IC50 [9]: 0.606 µM | cytotoxicity at 8 µM [10]: 0%

O=C(CNCC(=O)N1CCN(c2ccnc3cc(Cl)ccc23)CCN(c2ccnc3cc(Cl)ccc23)CC1)N1CCN(c2ccnc3cc(Cl)ccc23)CCN(c2ccnc3cc(Cl)ccc23)CC1
cytotoxicity at 32 µM [3]: 0% | cytotoxicity at 1 µM [4]: 0% | Cytotoxicity [5]: Not toxic | Cytotoxicity [6]: Not toxic | cytotoxicity at 0.5 µM [8]: 0% | IC50 [9]: 0.103 µM | cytotoxicity at 8 µM [10]: 0%

O=C(CCCCCCCN1CCCCC1)N1CCN(c2ccnc3cc(Cl)ccc23)CCN(c2ccnc3cc(Cl)ccc23)CC1
Cytotoxicity [12]: Toxic | Cytotoxicity [13]: Toxic | cytotoxicity at 32 µM [3]: 91% | cytotoxicity at 1 µM [4]: 0% | Cytotoxicity [14]: Toxic | cytotoxicity at 0.5 µM [8]: 0% | IC50 [9]: 0.0811 µM | cytotoxicity at 8 µM [10]: 91%

O=C(CCCCN1CCCCC1)N1CCN(c2ccnc3cc(Cl)ccc23)CCN(c2ccnc3cc(Cl)ccc23)CC1
Cytotoxicity [13]: Toxic | cytotoxicity at 32 µM [3]: 92% | cytotoxicity at 1 µM [4]: 0% | Cytotoxicity [14]: Toxic | Cytotoxicity [6]: Not toxic | cytotoxicity at 0.5 µM [8]: 0% | IC50 [9]: 0.132 µM | cytotoxicity at 8 µM [10]: 92%

O=C(c1ccc(C(=O)N2CCN(c3ccnc4cc(Cl)ccc34)CCN(c3ccnc4cc(Cl)ccc34)CC2)cc1)N1CCN(c2ccnc3cc(Cl)ccc23)CCN(c2ccnc3cc(Cl)ccc23)CC1
cytotoxicity at 32 µM [3]: 0% | cytotoxicity at 1 µM [4]: 0% | Cytotoxicity [5]: Not toxic | Cytotoxicity [6]: Not toxic | cytotoxicity at 0.5 µM [8]: 0% | IC50 [9]: 0.266 µM | cytotoxicity at 8 µM [10]: 0%

O=C(CCCC(=O)N1CCN(c2ccnc3cc(Cl)ccc23)CCN(c2ccnc3cc(Cl)ccc23)CC1)N1CCNCCNCC1
cytotoxicity at 32 µM [3]: 0% | cytotoxicity at 1 µM [4]: 0% | Cytotoxicity [5]: Not toxic | Cytotoxicity [6]: Not toxic | cytotoxicity at 0.5 µM [8]: 0% | IC50 [9]: > 1 µM | cytotoxicity at 8 µM [10]: 0%
